# Experimental data from different studies.
# Compare with care: the assays were run in different laboratories.
# Organism: Human immunodeficiency virus 1
# Observed: viral replication
Compound,assay,test system,conditions,endpoint,result
C[N+](C)(C)CCCn1c(=O)c2cc(Br)c3c(=O)n(CCC[N+](C)(C)C)c(=O)c4c5[nH]c6ccccc6[nH]c5c(c1=O)c2c34,,"TZM-bl, NL43",48 h,IC50,> 5 µM
c1cc(CN2CCCNCCNCCCNCC2)ccc1CN1CCCNCCNCCCNCC1,"inhibitor, luciferase",TZM-bl,,EC50,0.00093 µM
Cc1cn([C@H]2C[C@H](N=[N+]=[N-])[C@@H](CO)O2)c(=O)[nH]c1=O,"inhibitor, ELISA","human PBMC, NL43",7 days,IC50,0.005 µM
CCOC(=O)c1cccc(Cn2ccc3ccc(-c4ccc5ccn(Cc6cccc(C(=O)O)c6)c5c4)cc32)c1,inhibitor,"MAGI, BAL",,IC90,28.9 µM
O=c1oc2c(O)c(O)cc3c(=O)oc4c(O)c(O)cc1c4c23,"inhibitor, luciferase",TZM-bl,48 h,IC50,18.8 µg/mL
O=c1cc(-c2ccc(O)c(O)c2)oc2cc(O)cc(O)c12,inhibitor,human PBMC,6 days,EC50,12.7 µM
Cc1cn([C@H]2C[C@H](N=[N+]=[N-])[C@@H](CO)O2)c(=O)[nH]c1=O,inhibitor,CEM-GFP,8 days,IC50,0.094 µg/mL
C[C@@H](O[C@H]1OCCN(Cc2n[nH]c(=O)[nH]2)[C@H]1c1ccc(F)cc1)c1cc(C(F)(F)F)cc(C(F)(F)F)c1,"inhibitor, ELISA","human PBMC, NL43",7 days,IC50,5.7 µM
O=c1[nH]cc(C(c2cccc(C(c3c[nH]c(=O)[nH]c3=O)c3c[nH]c(=O)[nH]c3=O)c2)c2c[nH]c(=O)[nH]c2=O)c(=O)[nH]1,"inhibitor, ELISA",,1 µg/mL,inhibition,20%
CC(C)(C)NC(=O)[C@@H]1C[C@@H]2CCCC[C@@H]2CN1C[C@@H](O)[C@H](Cc1ccccc1)NC(=O)[C@H](CC(N)=O)NC(=O)c1ccc2ccccc2n1,,MT2,,IC50,0.019 µM
c1cc(CN2CCCNCCNCCCNCC2)ccc1CN1CCCNCCNCCCNCC1,inhibitor,"MAGI, BAL",,IC90,> 10 µM
CN1CC[C@H](c2c(O)cc(O)c3c(=O)cc(-c4ccccc4Cl)oc23)[C@H](O)C1,inhibitor,human PBMC,6 days,EC50,0.02 µM
C/C(=C\C(=O)OCCCCCCCCC(=O)O)C[C@@H]1OC[C@H](C[C@@H]2O[C@H]2[C@@H](C)[C@H](C)O)[C@@H](O)[C@H]1O,inhibitor,TZM-bl,,EC50,> 100 µM
O=C(O)c1cc(F)cc(Cn2ccc3ccc(-c4ccc5ccn(Cc6cccc(OC(F)(F)F)c6)c5c4)cc32)c1,inhibitor,BAL,,IC50,1.4 µM
O=C(O)c1cc(O)c(O)c(O)c1,"inhibitor, luciferase",TZM-bl,48 h,IC50,0.36 µg/mL
O=C1C[C@@H](c2ccc(O)cc2)Oc2cc(O)cc(O)c21,inhibitor,human PBMC,6 days,EC50,> 30 µM
